Reference: ChEMBL document CHEMBL4219134, “Xanthone derivatives as phosphoglycerate mutase 1 inhibitors: Design, synthesis, and biological evaluation” (Bioorg Med Chem, 2018)

How the values were obtained:
Homo sapiens [1] = organism: Homo sapiens; assay: Inhibition of enolase (unknown origin) at 0.625 uM using 2-PG relative to control
How it was run: (§1)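 Counter-screen of the coupled downstream enzymes without PGAM1. Compound was preincubated 2 min at room temperature in 50 mM Tris pH 8.0. The reaction was started with 2PG (200 mM stock), and the NADH oxidation decrease was read at 340 nm.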

[2] = target: L-lactate dehydrogenase (Homo sapiens) (UniProt V9HWB9); assay: Inhibition of LDH (unknown origin) at 0.625 uM using 2-PG relative to control; how it was run: as §1
Homo sapiens [3] = organism: Homo sapiens; assay: Inhibition of pyruvate kinase (unknown origin) at 0.625 uM using 2-PG relative to control; how it was run: as §1
NCI-H1299 [4] = assay: Antiproliferative activity in human NCI-H1299 cells after 72 hrs; type: functional, cell-based; conditions: NCI-H1299, 72 h
How it was run: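 MTT assay: 2 × 10^3 cells per well were seeded and cultured 24 h at 37 °C. Inhibitor was added and cells were incubated 72 h at 37 °C. MTT was then added at 0.5 mg/mL for 4 h at 37 °C, followed by DMSO solubilisation and absorbance reading at 570 nm. IC50 is reported as mean ± sd of triplicates.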

[5] = target: T1, Phosphoglycerate mutase 1 (Homo sapiens, UniProt P18669); assay: Inhibition of recombinant human His-tagged PGAM1 expressed in Escherichia coli BL21 competent cells by multiple enzymes coupled assay measuring NADH oxidation at 340 nm
T1 sequence (P18669 whole entry): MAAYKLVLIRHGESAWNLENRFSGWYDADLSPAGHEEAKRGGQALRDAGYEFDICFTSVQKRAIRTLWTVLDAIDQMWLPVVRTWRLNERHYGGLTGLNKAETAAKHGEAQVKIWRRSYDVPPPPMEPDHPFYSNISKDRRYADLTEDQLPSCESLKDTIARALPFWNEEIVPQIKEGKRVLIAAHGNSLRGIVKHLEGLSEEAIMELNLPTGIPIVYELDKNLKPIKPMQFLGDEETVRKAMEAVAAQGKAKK

[6] = target: T1, Phosphoglycerate mutase 1; assay: Inhibition of recombinant PGAM1 (unknown origin) using 3-PG as substrate preincubated for 2 mins followed by substrate addition
How it was run: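 Recombinant PGAM1 plus compound (DMSO) in 50 mM Tris pH 8.0, preincubated 2 min at room temperature. Started with 3PG (200 mM stock); NADH oxidation read as OD340 decrease. IC50 from triplicates, mean ± sd.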

Homo sapiens [7] = organism: Homo sapiens; assay: Inhibition of enolase (unknown origin) at 5 uM using 2-PG relative to control
How it was run: (§2)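 PGAM1 omitted to test the downstream coupling enzymes. Compound (0.5 mM stock) preincubated 2 min at room temperature in 50 mM Tris pH 8.0. OD340 decrease read; inhibition ratio at 5 µM.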

Homo sapiens [8] = organism: Homo sapiens; assay: Inhibition of pyruvate kinase (unknown origin) at 5 uM using 2-PG relative to control; how it was run: as §2
[9] = target: L-lactate dehydrogenase (Homo sapiens) (UniProt V9HWB9); assay: Inhibition of LDH (unknown origin) at 5 uM using 2-PG relative to control; how it was run: as §2
NCI-H1299 [10] = assay: Antiproliferative activity against human H1299 cells after 72 hrs by MTT assay; type: functional, cell-based; conditions: NCI-H1299, 72 h
How it was run: (§3)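 MTT assay: 2 × 10^3 cells per well, cultured 24 h at 37 °C. Compound then added for 72 h at 37 °C, followed by 0.5 mg mL-1 MTT for 4 h. Formazan dissolved in DMSO and absorbance read at 570 nm. IC50 from triplicate experiments, mean ± sd.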

MCF7 = assay: Antiproliferative activity against human MCF7 cells after 72 hrs by MTT assay; type: functional, cell-based; conditions: MCF7, 72 h; how it was run: as §3
PANC-1 [11] = assay: Antiproliferative activity against human PANC1 cells after 72 hrs by MTT assay; type: functional, cell-based; conditions: PANC-1, 72 h; how it was run: as §3
NCI-H1299 [12] = assay: Potency index, ratio of PGMI-004A IC50 to test compound IC50 for antiproliferative activity against human H1299 cells; type: functional
PANC-1 [13] = assay: Antiproliferative activity against PGAM1 knockdown human PANC1 cells after 72 hrs by MTT assay; type: functional, cell-based; conditions: PANC-1, 72 h; how it was run: as §3
PANC-1 [14] = assay: Antiproliferative activity against PGAM1 overexpessed human PANC1 cells after 72 hrs by MTT assay; type: functional, cell-based; conditions: PANC-1, 72 h; how it was run: as §3
NCI-H1299 [15] = assay: Antiproliferative activity against human H1299 cells at 40 uM after 72 hrs by MTT assay relative to control; type: functional; conditions: NCI-H1299, 72 h
How it was run: (§4)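 MTT format: 2 × 10^3 cells per well, seeded 24 h, then compound for 72 h at 37 °C. 0.5 mg mL-1 MTT for 4 h, DMSO solubilization, A570. Inhibition ratio recorded at the top tested concentration: 40 µM for H1299, 200 µM for PANC-1.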

PANC-1 [16] = assay: Antiproliferative activity against human PANC1 cells at 200 uM after 72 hrs by MTT assay relative to control; type: functional; conditions: PANC-1, 72 h; how it was run: as §4
NCI-H1299 [17] = assay: Antiproliferative activity in human H1299 cells; type: functional, cell-based

Row | Compound | inhibition (Homo sapiens [1]) [%] | inhibition [2] [%] | inhibition (Homo sapiens [3]) [%] | IC50 (NCI-H1299 [4]) [µM] | IC50 [5] [µM] | IC50 [6] [µM] | inhibition (Homo sapiens [7]) [%] | inhibition (Homo sapiens [8]) [%] | inhibition [9] [%] | IC50 (NCI-H1299 [10]) [µM] | IC50 (MCF7) [µM] | IC50 (PANC-1 [11]) [µM] | Ratio IC50 (NCI-H1299 [12]) | IC50 (PANC-1 [13]) [µM] | IC50 (PANC-1 [14]) [µM] | inhibition at 40 µM (NCI-H1299 [15]) [%] | inhibition at 200 µM (PANC-1 [16]) [%] | IC50 (NCI-H1299 [17]) [µM]
1 | O=C(O[C@@H]1Cc2c(O)cc(O)cc2O[C@@H]1c1cc(O)c(O)c(O)c1)c1cc(O)c(O)c(O)c1 [EPIGALOCATECHIN GALLATE] | 63 | 63 | 63 | > 80 | 0.49 |  |  |  |  |  |  |  |  |  |  |  |  | 
2 | O=c1c2c(O)cccc2oc2cc(NS(=O)(=O)c3ccc(N4CCCC4)cc3)c(O)c(O)c12 |  |  |  |  |  | 2.7 | 4 | 4 | 4 | 5 | > 200 | 137 | 5 |  |  |  |  | 
3 | O=c1c2c(O)cccc2oc2cc(NS(=O)(=O)c3cc(C(F)(F)F)ccc3C(F)(F)F)c(O)c(O)c12 |  |  |  |  |  | 6.3 | 2 | 2 | 2 | 16.8 | 15.8 | 10.5 |  | 42.8 | 25 |  |  | 
4 | O=c1c2c(O)cccc2oc2cc(NS(=O)(=O)c3ccc(Br)cc3)c(O)c(O)c12 |  |  |  |  |  | 2.9 | 6 | 6 | 6 | > 40 | 6.8 | > 200 |  |  |  | < 50 |  | 
5 | O=c1c2c(O)cccc2oc2cc(NS(=O)(=O)c3ccccc3)c(O)c(O)c12 |  |  |  |  |  | 2.8 | 6 | 6 | 6 | 59 | 113 | > 200 |  |  |  |  | < 50 | 
6 | O=C1c2ccccc2C(=O)c2c1cc(S(=O)(=O)Nc1ccc(C(F)(F)F)cc1)c(O)c2O |  |  |  |  |  |  | 38 | 38 | 38 |  | > 40 | 32 |  |  |  |  |  | 25.6 to 26
